The record followed here is ChEMBL document CHEMBL1132271, “1-Benzopyran-4-one antioxidants as aldose reductase inhibitors” (J Med Chem, 1999).

Data set [1] concerns the target T1, Aldo-keto reductase family 1 member B1 (Bos taurus, UniProt P16116). As to the kind of experiment: Inhibition of Aldose reductase 2 of bovine lens. Put shortly: (§1)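 ALR2 partly purified from bovine lens (DEAE chromatography), 3.5 mU/mL. Run at 37 °C with 4.7 mM D,L-glyceraldehyde and 0.11 mM NADPH in 0.25 M sodium phosphate pH 6.80 with 0.38 M ammonium sulfate. Inhibitor added in DMSO, 1% final. Blank without substrate.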

The target of data set [2] is Aldo-keto reductase family 1 member B1 (Bos taurus) (UniProt P16116). Put plainly: The compound was tested for Inhibitory effect uM. As to conditions: concentration not given here.
For data set [3], the target named is T1, Aldo-keto reductase family 1 member B1. As to the kind of experiment: Inhibition of ALR2 (aldose reductase) of bovine lens. Summed up: as §1
Data set [4] has as its system Aldo-keto reductase family 1 member A1, aldehyde reductase ALR1 (Bos taurus). Put plainly: The compound was tested for Inhibitory effect uM. Particulars: concentration not given here.
Data set [5] can be described thus: The compound was tested for the pKa (+/-SD) values at 25 degree C. The data set is classed as physicochemical. Summed up:
(§2)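 Compound solution added to buffers at ionic strength 0.1 M, pH stepped by 0.25 unit. UV–vis spectra recorded and pH measured with a calibrated electrode. pKa calculated from absorbance change at λmax of the dissociated form, then corrected for ionic strength.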

Data set [6] concerns Liposome. Put plainly: Antioxidant action tested in AAPH-induced malondialdehyde (MDA) liposomes after 15 min. Format: functional. Put shortly: (§3)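 Lipid (LA, 2 mg/mL) suspended in 50 mM Tris pH 7.4 and extruded into micelles with test antioxidant at 0.2 mM final. Peroxidation started with AAPH (10 mM), 37 °C in shaking water bath. Aliquots taken at intervals, mixed with 20% TCA, then 0.67% TBA, boiled 10 min, hexane-extracted. MDA read at 535 nm (ε 1.49×10^5). Means ± SE.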

In data set [7] the test system is Liposome. Put plainly: Antioxidant action tested in AAPH-induced malondialdehyde (MDA) of liposomes after 30 min. Format: functional. Summed up:
as §3

For data set [8], the system named is Liposome. Put plainly: Antioxidant action tested in AAPH-induced malondialdehyde (MDA) liposomes after 60 min. Format: functional. Put shortly:
as §3

The subject of data set [9] is Liposome. As to the kind of experiment: Antioxidant action tested in AAPH-induced malondialdehyde (MDA) of liposomes after 5 min. Format: functional. Summed up:
as §3

The nature of data set [10]: Proton dissociation constant pKa was determined at 25 degree C. The data set is classed as physicochemical. Summed up: as §2
In data set [11] the test system is Liposome. Put plainly: Antioxidant action tested in AAPH-induced malondialdehyde (MDA) of liposomes after 40 min. The data set is classed as functional. Put shortly: as §3
Data set [12] deals with Liposome. Put plainly: Antioxidant action tested in AAPH-induced malondialdehyde (MDA) of liposomes after 60 min. Format: functional. Summed up: as §3
The target of data set [13] is T2, Aldo-keto reductase family 1 member A1 (Bos taurus, UniProt Q3ZCJ2). Put plainly: The compound was tested for Inhibitory effect against ALR1 in bovine kidneys. Format: tissue-based, Kidney. Summed up:
(§4)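 Run at 37 °C with 20 mM D-glucuronate and 0.12 mM NADPH in 0.1 M sodium phosphate pH 7.20. Inhibitor added in DMSO, 1% final. Blank without substrate.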

Data set [14] is described as follows: (§5) Compound was tested for Ratio of IC50(ALR1)/(ALR2). Summed up: (§6)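 Ratio of IC50 values. ALR1 (bovine kidney; 20 mM D-glucuronate, 0.12 mM NADPH, pH 7.20) and ALR2 (bovine lens; 4.7 mM D,L-glyceraldehyde, 0.11 mM NADPH, pH 6.80). Both enzymes at 3.5 mU/mL, 37 °C, 1% DMSO. IC50 from log dose–inhibition curves in duplicate.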
Data set [15] has as its system Liposome. Put plainly: Antioxidant action tested in AAPH-induced malondialdehyde (MDA) of liposomes after 15 min. Format: functional. Put shortly: as §3
In data set [16] the target is T2, Aldo-keto reductase family 1 member A1. Put plainly: The compound was tested for Inhibitory effect against Aldose reductase 1 in bovine kidneys. Put shortly:
as §4

Data set [17] deals with Aldo-keto reductase family 1 member B1 (Bos taurus) (UniProt P16116). Described as §5. Put shortly:
as §6

The target is the same in data set [18]. Put plainly: The compound was tested for Inhibitory effect against ALR2 in bovine lenses at 77 uM. Format: tissue-based. Particulars: Lens of camera-type eye. Summed up: as §1
Data set [19] has as its system Liposome. As to the kind of experiment: Antioxidant action tested inAAPH-induced malondialdehyde (MDA) liposomes after 40 min. Format: functional, subcellular. Summed up:
as §3

Data set [20] concerns Liposome. Put plainly: Antioxidant action tested in AAPH-induced malondialdehyde (MDA) liposomes after 30 min. Format: functional. Summed up:
as §3

Data set [21] deals with Liposome. As to the kind of experiment: Antioxidant action tested in AAPH-induced malondialdehyde (MDA) liposomes after 5 min. Format: functional. Summed up:
as §3

T2 sequence (Q3ZCJ2 2-325 limits assumed): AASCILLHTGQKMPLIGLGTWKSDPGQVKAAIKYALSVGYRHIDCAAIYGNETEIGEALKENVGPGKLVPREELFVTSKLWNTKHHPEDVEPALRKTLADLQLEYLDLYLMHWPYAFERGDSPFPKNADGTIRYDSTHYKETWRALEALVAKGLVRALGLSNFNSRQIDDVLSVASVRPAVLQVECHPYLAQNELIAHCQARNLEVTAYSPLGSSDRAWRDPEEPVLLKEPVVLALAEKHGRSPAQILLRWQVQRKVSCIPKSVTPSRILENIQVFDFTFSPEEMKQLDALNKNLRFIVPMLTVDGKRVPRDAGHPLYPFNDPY

For `O=C(O)c1ccc2c(=O)cc(Cc3ccc(O)cc3)oc2c1`, the IC50 in [1] came out at 10.9 µM.

In [1], `O=c1cc(CCCc2ccc(O)cc2)oc2cc(O)ccc12` came in with an IC50 of 29.4 µM.

For the compound `O=c1c(Cc2ccc(-c3ccccc3)cc2)c(Cc2ccc(O)cc2)oc2cc(O)ccc12`, the inhibition in data set [2] turned out to be 0%.

For `O=c1cc(-c2ccccc2)oc2cc(O)c([N+](=O)[O-])cc12`, the IC50 in data set [3] worked out at 3.87 µM. Besides, in [4], the inhibition worked out at 27.5%. This compound also had a pKa in [5] of 5.3.

The compound `COc1ccc2c(=O)cc(Cc3ccc(O)cc3)oc2c1` showed an inhibition in data set [2] of 37%.

For the compound `O=c1cc(Cc2ccc(O)cc2)oc2ccc(O)cc12`, the Activity in [6] came out at 1.54 nM ml-1; in data set [7], 1.46 nM ml-1; in data set [8] it was 1.27 nM ml-1; in [9] it was 1.19 nM ml-1; in [11], 1.29 nM ml-1. In [10], this compound registered a pKa of 8.89. In [1], this compound returned an IC50 of 13.1 µM.

For the compound `O=c1cc(Cc2ccc(O)c(O)c2)oc2cc(O)ccc12`, the Activity in data set [12] came to 1.53 nM ml-1; in data set [7] it was 1.07 nM ml-1; in [9], 0.935 nM ml-1; in [11], 0.852 nM ml-1; in data set [15], 1.18 nM ml-1. Moreover, the IC50 was 13.2 µM in data set [13] and 3.14 µM in data set [3]. Moreover, in data set [14], the Ratio was determined as 4.2.

With `O=c1cc(-c2ccc(O)c(O)c2)oc2cc(O)ccc12`, in [3], the IC50 stood at 6.52 µM.

Consider `O=c1cc(Cc2ccccc2)oc2cc(O)ccc12`, for which the IC50 is 6.61 µM in [1] and 39.2 µM in data set [16]. In addition, in data set [17], the Ratio is 5.9.

As for `O=c1cc(-c2ccccc2)oc2cccc(O)c12`, the inhibition in data set [2] worked out at 0%.

`COc1ccc(Cc2cc(=O)c3ccc(OC)cc3o2)cc1`: the inhibition in data set [2] turned out to be 0%.

The compound `O=c1cc(-c2ccc(O)c(O)c2)oc2cc(O)cc(O)c12` [LUTEOLIN] yielded an IC50 in data set [3] of 9.57 µM.

In the case of `Cc1cc(C(C)(C)C)c(O)c(C(C)(C)C)c1`, the Activity in [12] was 0.937 nM ml-1; in data set [7], 1.33 nM ml-1; in data set [9] it was 1.62 nM ml-1; in data set [11], 1.23 nM ml-1; in data set [15], 1.33 nM ml-1.

Consider `O=c1ccoc2cc(O)ccc12`, for which the IC50 in [1] was 137 µM; in data set [16], 114 µM. The Ratio in [17] is 1.

`O=c1cc(C(c2ccccc2)c2ccccc2)oc2cc(O)ccc12`: the half-inhibitory concentration (IC50) in [1] turned out to be 10.9 µM.

In [1], `O=c1cc(Cc2ccc3ccccc3c2)oc2cc(O)ccc12` registered a half-maximal inhibitory concentration (IC50) of 22.3 µM.

For the compound `COc1ccc2c(=O)c(Cc3ccc(O)cc3)coc2c1`, the inhibition in [18] is 18%.

The compound `O=c1cc(CCc2ccc(O)cc2)oc2cc(O)ccc12` displayed a 50% inhibitory concentration (IC50) in [1] of 41 µM.

For the compound `COc1ccc2oc(Cc3ccc(O)cc3)cc(=O)c2c1`, in data set [2], the inhibition turned out to be 40%.

Regarding `O=c1c(Cc2ccccc2)c(Cc2ccc(O)cc2)oc2cc(O)ccc12`, the IC50 in data set [1] came out at 14.2 µM.

`Cc1oc2cc(O)ccc2c(=O)c1Cc1ccc(O)cc1` displayed an IC50 in [1] of 85.7 µM.

Take `O=c1cc(Cc2ccc(O)cc2)oc2cc(O)ccc12`: the Activity in data set [6] is 1.95 nM ml-1; in data set [8], 1.81 nM ml-1; in data set [19] it was 2.1 nM ml-1; in data set [20] it was 1.9 nM ml-1; in data set [21], 2.02 nM ml-1. Further, the 50% inhibitory concentration (IC50) worked out at 2.5 µM in [1] and 16.8 µM in data set [16]. The Ratio in data set [17] was 6.7.

As to `O=c1c(O)c(-c2ccccc2)oc2ccccc12`, the inhibition in data set [2] worked out at 0%.

In turn, `COc1ccc2c(=O)cc(-c3ccccc3)oc2c1` had an inhibition in data set [2] of 32%.

`COc1ccc(Cc2cc(=O)c3ccc(O)cc3o2)cc1`: the pKa in data set [10] was 7.35. Moreover, the results for the concentration for half-maximal inhibition (IC50) in [1] and in [16] were 7.01 µM and 16.6 µM, respectively. In data set [17], the Ratio is 2.4.

As to `O=C(O)Cc1ccc2c(=O)cc(Cc3ccc(O)cc3)oc2c1`, the 50% inhibitory concentration (IC50) in data set [1] was 1.3 µM; in [16], 128 µM. Besides, in [17], the Ratio was determined as 98.5.

With `O=c1c(Cc2ccc(O)cc2)coc2cc(O)ccc12`, the midpoint of inhibition in data set [3], the IC50, lay at 60.5 µM.
